Test results reported in ChEMBL document CHEMBL1149879, “Ten-membered lactones from Phomopsis sp., an endophytic fungus of Azadirachta indica” (2008).
Values after ≈ are worked out from the molar mass of the structure shown.

Columns and labels:
Format in all cases: functional
Botrytis cinerea = experiment: Antifungal activity against Botrytis cinerea YM3061 after 72 hrs by disk diffusion method
Procedure, shortened: (§1)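 Paper-disk diffusion. Fungi grown on PDA at 28 °C; spores mixed into melted PDA at 1 × 10^6 spores/mL and poured into plates. Compounds in 50% aqueous DMSO, serially double diluted from 500 to 15.63 µg/mL, loaded onto sterile 6 mm paper disks. Dried disks placed on agar, incubated 28 °C for 72 h, inhibition zones then measured.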

Aspergillus niger = experiment: Antifungal activity against Aspergillus niger YM3029 after 72 hrs by disk diffusion method; procedure, shortened: as §1
Fusarium verticillioides = experiment: Antifungal activity against Fusarium moniliforme YM3067 after 72 hrs by disk diffusion method; procedure, shortened: as §1
Fusarium avenaceum = experiment: Antifungal activity against Fusarium avenaceum YM3065 after 72 hrs by disk diffusion method; procedure, shortened: as §1
Bipolaris maydis = experiment: Antifungal activity against Helminthosporium maydis YM3076 after 72 hrs by disk diffusion method; procedure, shortened: as §1
Ophiostoma minus = experiment: Antifungal activity against Ophiostoma minus YM3429 after 72 hrs by disk diffusion method; procedure, shortened: as §1
Talaromyces islandicus = experiment: Antifungal activity against Penicillium islandicum YM3104 after 72 hrs by disk diffusion method; procedure, shortened: as §1

Row | Compound | MIC (Botrytis cinerea) [µg/mL] | MIC (Aspergillus niger) [µg/mL] | MIC (Fusarium verticillioides) [µg/mL] | MIC (Fusarium avenaceum) [µg/mL] | MIC (Bipolaris maydis) [µg/mL] | MIC (Ophiostoma minus) [µg/mL] | MIC (Talaromyces islandicus) [µg/mL]
1 | C[C@@H]1C[C@@H](O)[C@@H](O)/C=C/[C@@H]2O[C@@H]2C(=O)O1 [MULTIPLOLIDE A] | > 500 | 250 (≈ 1170 µM) | > 500 | > 500 | 500 (≈ 2330 µM) | > 500 | 250 (≈ 1170 µM)
2 | C[C@@H]1C[C@@H](O)[C@@H](O)/C=C/C=C\C(=O)O1 | 500 (≈ 2520 µM) | 125 (≈ 631 µM) | > 500 | > 500 | 500 (≈ 2520 µM) | > 500 | > 500
3 | NYSTATIN | 31.2 | 15.6 | 62.5 | 62.5 | 31.2 | 31.2 | 15.6
4 | CC(=O)O[C@@H]1C[C@@H](C)OC(=O)[C@H]2O[C@H]2/C=C/[C@@H]1O [8ALPHA-ACETOXYMULTIPLOLIDE A] | 62.5 (≈ 244 µM) | 125 (≈ 488 µM) | 500 (≈ 1950 µM) | > 500 | 500 (≈ 1950 µM) | 31.2 (≈ 122 µM) | 250 (≈ 976 µM)
5 | CC(=O)O[C@H]1/C=C/[C@@H]2O[C@@H]2C(=O)O[C@H](C)C[C@H]1O [7ALPHA-ACETOXYMULTIPLOLIDE A] | > 500 | 125 (≈ 488 µM) | > 500 | > 500 | > 500 | > 500 | > 500
6 | CC(=O)O[C@@H]1C[C@@H](C)OC(=O)CC[C@H](O)CC1=O | 250 (≈ 968 µM) | 125 (≈ 484 µM) | > 500 | > 500 | 500 (≈ 1940 µM) | > 500 | 250 (≈ 968 µM)
